Source: ChEMBL document CHEMBL4229368, “N,N'-disubstituted cinnamamide derivatives potentiate ciprofloxacin activity against overexpressing NorA efflux pump Staphylococcus aureus 1199B strains” (Eur J Med Chem, 2018)

How the values were obtained:
[1] = molecular target: T1, Quinolone resistance protein NorA (Staphylococcus aureus) (UniProt P0A0J7); test: Inhibition of NorA in Staphylococcus aureus SA1199B assessed as potentiation of ciprofloxacin-induced antibacterial activity by measuring fold reduction in ciprofloxacin MIC at 19.1 uM after 18 to 24 hrs by broth microdilution method
T1 sequence (whole entry): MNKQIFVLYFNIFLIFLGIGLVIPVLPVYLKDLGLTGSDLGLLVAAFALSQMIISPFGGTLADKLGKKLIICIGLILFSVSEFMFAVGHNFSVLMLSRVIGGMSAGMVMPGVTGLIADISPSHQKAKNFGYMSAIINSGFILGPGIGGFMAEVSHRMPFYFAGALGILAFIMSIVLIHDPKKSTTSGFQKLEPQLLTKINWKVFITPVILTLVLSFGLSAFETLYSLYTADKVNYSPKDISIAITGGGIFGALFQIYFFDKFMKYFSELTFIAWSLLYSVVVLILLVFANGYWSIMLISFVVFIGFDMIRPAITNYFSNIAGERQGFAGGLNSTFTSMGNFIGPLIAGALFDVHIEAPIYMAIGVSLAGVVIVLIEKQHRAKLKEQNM
Method in brief: (§1)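 Ciprofloxacin MIC by CLSI/CASFM broth microdilution in Mueller-Hinton II, two-fold serial dilutions, inoculum 5.10⁵ CFU/mL, 37 °C for 18-24 h. MIC is the lowest concentration with no visible growth. Test agent co-administered at a fixed final concentration without antibacterial activity (10 or 30 µg/mL, or 1/4 MIC where intrinsically active). Result is fold reduction of ciprofloxacin MIC. At least three independent experiments.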

[2] = molecular target: T1, Quinolone resistance protein NorA (Staphylococcus aureus); test: Potency index, ratio of compound effect to reserpine effect for inhibition of NorA in Staphylococcus aureus SA1199B assessed as potentiation of ciprofloxacin-induced antibacterial activity by measuring fold reduction in ciprofloxacin MIC
[3] = Cytotoxicity against human MRC5 cells assessed as reduction in cell viability after 72 hrs by MTT assay; assay type: cell-based
Method in brief: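 MRC5 human lung fibroblasts plated in triplicate at 6000 cells/well in MEM with 10% FBS and incubated overnight at 37 °C, 5% CO2. Compound or DMSO vehicle applied for 72 h, then MTT 1 mg/mL added for 3 h at 37 °C. Formazan dissolved in 0.01 M HCl in isopropanol for 15 min. A570 read minus A690; GI50 as mean SD of ≥3 independent experiments.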

Staphylococcus aureus [4] = test: Growth inhibition of wild type Staphylococcus aureus SA1199 assessed as non-toxic concentration after 18 to 24 hrs by broth microdilution method; assay type: organism-based; conditions: pooled result: one value given for 2 cell lines, strains, targets or settings, read-out: Activity
Staphylococcus aureus [5] = test: Bactericidal activity against wild type Staphylococcus aureus SA1199 at 10 ug/ml after 18 to 24 hrs by broth microdilution method; assay type: ADME, organism-based
Staphylococcus aureus [6] = test: Potentiation of ciprofloxacin-induced antibacterial activity against wild type Staphylococcus aureus SA1199 assessed as fold reduction in ciprofloxacin MIC at 19.1 uM after 18 to 24 hrs by broth microdilution method; assay type: functional; method in brief: as §1
[7] = molecular target: T1, Quinolone resistance protein NorA (Staphylococcus aureus); test: Inhibition of NorA in Staphylococcus aureus SA1199B assessed as potentiation of ciprofloxacin-induced antibacterial activity by measuring fold reduction in ciprofloxacin MIC at 21 uM after 18 to 24 hrs by broth microdilution method; method in brief: as §1
Staphylococcus aureus [8] = test: Potentiation of ciprofloxacin-induced antibacterial activity against wild type Staphylococcus aureus SA1199 assessed as fold reduction in ciprofloxacin MIC at 21 uM after 18 to 24 hrs by broth microdilution method; assay type: functional; method in brief: as §1
Staphylococcus aureus [9] = test: Potentiation of ciprofloxacin-induced antibacterial activity against wild type Staphylococcus aureus SA1199 assessed as fold reduction in ciprofloxacin MIC at 22.9 uM after 18 to 24 hrs by broth microdilution method; assay type: functional; method in brief: as §1
[10] = molecular target: T1, Quinolone resistance protein NorA (Staphylococcus aureus); test: Inhibition of NorA in Staphylococcus aureus SA1199B assessed as potentiation of ciprofloxacin-induced antibacterial activity by measuring fold reduction in ciprofloxacin MIC at 22.9 uM after 18 to 24 hrs by broth microdilution method; method in brief: as §1
Staphylococcus aureus [11] = test: Bactericidal activity against wild type Staphylococcus aureus SA1199 at 30 ug/ml after 18 to 24 hrs by broth microdilution method; assay type: ADME, organism-based; conditions: in vitro
Staphylococcus aureus [12] = test: Potentiation of ciprofloxacin-induced antibacterial activity against wild type Staphylococcus aureus SA1199 assessed as fold reduction in ciprofloxacin MIC at 81.3 uM after 18 to 24 hrs by broth microdilution method; assay type: functional; method in brief: as §1
[13] = molecular target: T1, Quinolone resistance protein NorA (Staphylococcus aureus); test: Inhibition of NorA in Staphylococcus aureus SA1199B assessed as potentiation of ciprofloxacin-induced antibacterial activity by measuring fold reduction in ciprofloxacin MIC at 81.3 uM after 18 to 24 hrs by broth microdilution method; method in brief: as §1
Staphylococcus aureus [14] = test: Potentiation of ciprofloxacin-induced antibacterial activity against wild type Staphylococcus aureus SA1199 assessed as fold reduction in ciprofloxacin MIC at 23 uM after 18 to 24 hrs by broth microdilution method; assay type: functional; method in brief: as §1
[15] = molecular target: T1, Quinolone resistance protein NorA (Staphylococcus aureus); test: Inhibition of NorA in Staphylococcus aureus SA1199B assessed as potentiation of ciprofloxacin-induced antibacterial activity by measuring fold reduction in ciprofloxacin MIC at 23 uM after 18 to 24 hrs by broth microdilution method; method in brief: as §1
Staphylococcus aureus [16] = test: Potentiation of ciprofloxacin-induced antibacterial activity against wild type Staphylococcus aureus SA1199 assessed as fold reduction in ciprofloxacin MIC at 25.3 uM after 18 to 24 hrs by broth microdilution method; assay type: functional; method in brief: as §1
[17] = molecular target: T1, Quinolone resistance protein NorA (Staphylococcus aureus); test: Inhibition of NorA in Staphylococcus aureus SA1199B assessed as potentiation of ciprofloxacin-induced antibacterial activity by measuring fold reduction in ciprofloxacin MIC at 25.3 uM after 18 to 24 hrs by broth microdilution method; method in brief: as §1
Staphylococcus aureus [18] = test: Potentiation of ciprofloxacin-induced antibacterial activity against wild type Staphylococcus aureus SA1199 assessed as fold reduction in ciprofloxacin MIC at 8.5 uM after 18 to 24 hrs by broth microdilution method; assay type: functional; method in brief: as §1
Staphylococcus aureus [19] = test: Growth inhibition of Staphylococcus aureus SA1199B over-expressing NorA at 3.9 ug/ml after 18 to 24 hrs by broth microdilution method; assay type: organism-based
Staphylococcus aureus [20] = test: Growth inhibition of wild type Staphylococcus aureus SA1199 after 18 to 24 hrs by broth microdilution method; assay type: organism-based
Staphylococcus aureus [21] = test: Growth inhibition of wild type Staphylococcus aureus SA1199 at 3.9 ug/ml after 18 to 24 hrs by broth microdilution method; assay type: organism-based
[22] = molecular target: T1, Quinolone resistance protein NorA (Staphylococcus aureus); test: Inhibition of NorA in Staphylococcus aureus SA1199B assessed as potentiation of ciprofloxacin-induced antibacterial activity by measuring fold reduction in ciprofloxacin MIC at 8.5 uM after 18 to 24 hrs by broth microdilution method; method in brief: as §1
Staphylococcus aureus [23] = test: Potentiation of ciprofloxacin-induced antibacterial activity against wild type Staphylococcus aureus SA1199 assessed as fold reduction in ciprofloxacin MIC at 32.9 uM after 18 to 24 hrs by broth microdilution method; assay type: functional
Staphylococcus aureus [24] = test: Growth inhibition of Staphylococcus aureus SA1199B over-expressing NorA at 15.6 ug/ml after 18 to 24 hrs by broth microdilution method; assay type: organism-based
Staphylococcus aureus [25] = test: Potentiation of ciprofloxacin-induced antibacterial activity against wild type Staphylococcus aureus SA1199 assessed as fold reduction in ciprofloxacin MIC at 37.1 uM after 18 to 24 hrs by broth microdilution method; assay type: functional; method in brief: as §1
[26] = molecular target: T1, Quinolone resistance protein NorA (Staphylococcus aureus); test: Inhibition of NorA in Staphylococcus aureus SA1199B assessed as potentiation of ciprofloxacin-induced antibacterial activity by measuring fold reduction in ciprofloxacin MIC at 37.1 uM after 18 to 24 hrs by broth microdilution method; method in brief: as §1
Staphylococcus aureus [27] = test: Potentiation of ciprofloxacin-induced antibacterial activity against wild type Staphylococcus aureus SA1199 assessed as fold reduction in ciprofloxacin MIC at 73 uM after 18 to 24 hrs by broth microdilution method; assay type: functional; method in brief: as §1
[28] = molecular target: T1, Quinolone resistance protein NorA (Staphylococcus aureus); test: Inhibition of NorA in Staphylococcus aureus SA1199B assessed as potentiation of ciprofloxacin-induced antibacterial activity by measuring fold reduction in ciprofloxacin MIC at 73 uM after 18 to 24 hrs by broth microdilution method; method in brief: as §1
Staphylococcus aureus [29] = test: Potentiation of ciprofloxacin-induced antibacterial activity against wild type Staphylococcus aureus SA1199 assessed as fold reduction in ciprofloxacin MIC at 80.6 uM after 18 to 24 hrs by broth microdilution method; assay type: functional; method in brief: as §1
[30] = molecular target: T1, Quinolone resistance protein NorA (Staphylococcus aureus); test: Inhibition of NorA in Staphylococcus aureus SA1199B assessed as potentiation of ciprofloxacin-induced antibacterial activity by measuring fold reduction in ciprofloxacin MIC at 80.6 uM after 18 to 24 hrs by broth microdilution method; method in brief: as §1
[31] = molecular target: T1, Quinolone resistance protein NorA (Staphylococcus aureus); test: Inhibition of NorA in Staphylococcus aureus SA1199B assessed as potentiation of ciprofloxacin-induced antibacterial activity by measuring fold reduction in ciprofloxacin MIC at 90.9 uM after 18 to 24 hrs by broth microdilution method; method in brief: as §1
Staphylococcus aureus [32] = test: Potentiation of ciprofloxacin-induced antibacterial activity against wild type Staphylococcus aureus SA1199 assessed as fold reduction in ciprofloxacin MIC at 90.9 uM after 18 to 24 hrs by broth microdilution method; assay type: functional; method in brief: as §1
[33] = molecular target: T1, Quinolone resistance protein NorA (Staphylococcus aureus); test: Inhibition of NorA in Staphylococcus aureus SA1199B assessed as potentiation of ciprofloxacin-induced antibacterial activity by measuring fold reduction in ciprofloxacin MIC at 20.6 uM after 18 to 24 hrs by broth microdilution method; method in brief: as §1
Staphylococcus aureus [34] = test: Potentiation of ciprofloxacin-induced antibacterial activity against wild type Staphylococcus aureus SA1199 assessed as fold reduction in ciprofloxacin MIC at 20.6 uM after 18 to 24 hrs by broth microdilution method; assay type: functional; method in brief: as §1

SMILES	GI50 at 72 h [3] [µM]	MNTC (Staphylococcus aureus [4]) [µM]	Activity (Staphylococcus aureus [5])	Activity (Staphylococcus aureus [11])	other results
CC(C)(C)OC(=O)N[C@@H](Cc1ccccc1)CN(CCc1c[nH]c2ccccc12)C(=O)/C=C/c1ccccc1	70	19.1	Non-Toxic		fold change (FC) [1]: 4 to 8; Ratio [2]: 2; fold change (FC) (Staphylococcus aureus [6]): 1 - 2
CC(C)[C@@H](CN(CCc1c[nH]c2ccccc12)C(=O)/C=C/c1ccccc1)NC(=O)OC(C)(C)C	43.7	21	Non-Toxic		fold change (FC) [7]: 4; fold change (FC) (Staphylococcus aureus [8]): 1 - 2
CC(C)[C@@H](CN(CCc1ccccc1)C(=O)/C=C/c1ccccc1)NC(=O)OC(C)(C)C	40.7	22.9	Non-Toxic		fold change (FC) (Staphylococcus aureus [9]): 1 - 2; fold change (FC) [10]: 2
Cl.NCCN(CCc1c[nH]c2ccccc12)C(=O)/C=C/c1ccccc1	20.7	81.3		Non-Toxic	fold change (FC) (Staphylococcus aureus [12]): 2; fold change (FC) [13]: 2
CC(C)(C)OC(=O)NCCN(CCc1c[nH]c2ccccc12)C(=O)/C=C/c1ccccc1	35.3	23	Non-Toxic		fold change (FC) (Staphylococcus aureus [14]): 2; fold change (FC) [15]: 4
CC(C)(C)OC(=O)NCCN(CCc1ccccc1)C(=O)/C=C/c1ccccc1	54.7	25.3	Non-Toxic		fold change (FC) (Staphylococcus aureus [16]): 1; fold change (FC) [17]: 2
Cl.N[C@@H](Cc1ccccc1)CN(CCc1c[nH]c2ccccc12)C(=O)/C=C/c1ccccc1	6.33	8.5			fold change (FC) (Staphylococcus aureus [18]): 2; growth inhibition (GI) (Staphylococcus aureus [19]): Toxic; MIC (Staphylococcus aureus [20]): 15.7 µg/mL; growth inhibition (GI) (Staphylococcus aureus [21]): Toxic; fold change (FC) [22]: 2
COC(=O)[C@H]1[C@H]2C[C@@H]3c4[nH]c5cc(OC)ccc5c4CCN3C[C@H]2C[C@@H](OC(=O)c2cc(OC)c(OC)c(OC)c2)[C@@H]1OC [RESERPINE]	14.7	32.9			fold change (FC) (Staphylococcus aureus [23]): 2
Cl.N[C@@H](Cc1ccccc1)CN(CCc1ccccc1)C(=O)/C=C/c1ccccc1	6.5	37.1			MIC (Staphylococcus aureus [20]): 62.5 µg/mL; growth inhibition (GI) (Staphylococcus aureus [24]): Toxic; fold change (FC) (Staphylococcus aureus [25]): 2 - 4; fold change (FC) [26]: 2
CC(C)[C@H](N)CN(CCc1c[nH]c2ccccc12)C(=O)/C=C/c1ccccc1.Cl	25.3	73		Non-Toxic	fold change (FC) (Staphylococcus aureus [27]): 2 - 4; fold change (FC) [28]: 4
CC(C)[C@H](N)CN(CCc1ccccc1)C(=O)/C=C/c1ccccc1.Cl	52.4	80.6		Non-Toxic	fold change (FC) (Staphylococcus aureus [29]): 1 - 2; fold change (FC) [30]: 2
Cl.NCCN(CCc1ccccc1)C(=O)/C=C/c1ccccc1	73.3	90.9		Non-Toxic	fold change (FC) [31]: 1; fold change (FC) (Staphylococcus aureus [32]): 1 - 2
CC(C)(C)OC(=O)N[C@@H](Cc1ccccc1)CN(CCc1ccccc1)C(=O)/C=C/c1ccccc1	17.3	20.6	Non-Toxic		fold change (FC) [33]: 1 to 2; fold change (FC) (Staphylococcus aureus [34]): 1
